Source: ChEMBL document CHEMBL5058577, “EUbOPEN Chemogenomics Library 2 (Multiplex)” (2022)

Test system: Fibroblast
Experiment: Multiplex assay against human fibroblast
Type: toxicity, cell-based
Procedure, shortened: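 On a CQ1 microscope at 37°C and 5% CO2, live cells were imaged after compound addition. They had been stained at seeding with Hoechst33342, BioTracker Green Microtubule Cytoskeleton Dye, MitoTracker Red and Annexin V Alexa Fluor 680. CellPathfinder machine-learning gating assigned cells to Hoechst high-intensity objects or normal cells, normal cells to healthy, pyknosed or fragmented nuclei, and pyknosed cells to mitotic or apoptotic. Tubulin, mitochondrial-mass and membrane-permeability phenotypes are per cents of healthy-nucleus cells.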

[1] = 12 h, 1 µM, compound concentration 1 uM, replicate 1
[2] = 12 h, 1 µM, compound concentration 1 uM, replicate 2
[3] = 12 h, 10 µM, compound concentration 10 uM, replicate 1
[4] = 12 h, 10 µM, compound concentration 10 uM, replicate 2
[5] = 24 h, 1 µM, compound concentration 1 uM, replicate 1
[6] = 24 h, 1 µM, compound concentration 1 uM, replicate 2
[7] = 24 h, 10 µM, compound concentration 10 uM, replicate 1
[8] = 24 h, 10 µM, compound concentration 10 uM, replicate 2
[9] = 48 h, 1 µM, compound concentration 1 uM, replicate 1
[10] = 48 h, 1 µM, compound concentration 1 uM, replicate 2
[11] = 48 h, 10 µM, compound concentration 10 uM, replicate 1
[12] = 48 h, 10 µM, compound concentration 10 uM, replicate 2

Compound: C[C@@H]1CC(=O)Nc2cccc(-c3ccc4c(c3)c(-c3cnn(C)c3)nn4C)c2N1
- Population Apoptotic (%) [1]: 38%
- Population Fragmented Nuclei (%) [1]: 20%
- Population Healthy Nuclei (%) [1]: 63%
- Population Hoechst High Intensity Objects (%) [1]: 1%
- Population Membrane Permeable-Phenotype (%) [1]: 0%
- Population Mitochondria Different-Phenotype (%) [1]: 4%
- Population Mitotic Cells (%) [1]: 61%
- Population Normal (%) [1]: 98%
- Population Pyknosed Nuclei (%) [1]: 15%
- Population Tubulin-Different-Phenotype (%) [1]: 31%
- Total Cell Count [1]: 115
- Population Fragmented Nuclei (%) [2]: 26%
- Population Healthy Nuclei (%) [2]: 47%
- Population Hoechst High Intensity Objects (%) [2]: 5%
- Population Membrane Permeable-Phenotype (%) [2]: 8%
- Population Mitochondria Different-Phenotype (%) [2]: 12%
- Population Normal (%) [2]: 94%
- Population Pyknosed Nuclei (%) [2]: 26%
- Population Tubulin-Different-Phenotype (%) [2]: 51%
- Total Cell Count [2]: 105
- Population Apoptotic (%) [3]: 40%
- Population Fragmented Nuclei (%) [3]: 17%
- Population Healthy Nuclei (%) [3]: 65%
- Population Hoechst High Intensity Objects (%) [3]: 5%
- Population Membrane Permeable-Phenotype (%) [3]: 1%
- Population Mitochondria Different-Phenotype (%) [3]: 19%
- Population Mitotic Cells (%) [3]: 59%
- Population Normal (%) [3]: 94%
- Population Pyknosed Nuclei (%) [3]: 17%
- Population Tubulin-Different-Phenotype (%) [3]: 63%
- Total Cell Count [3]: 161
- Population Apoptotic (%) [4]: 30%
- Population Fragmented Nuclei (%) [4]: 11%
- Population Healthy Nuclei (%) [4]: 58%
- Population Hoechst High Intensity Objects (%) [4]: 6%
- Population Membrane Permeable-Phenotype (%) [4]: 7%
- Population Mitochondria Different-Phenotype (%) [4]: 5%
- Population Mitotic Cells (%) [4]: 69%
- Population Normal (%) [4]: 93%
- Population Pyknosed Nuclei (%) [4]: 30%
- Population Tubulin-Different-Phenotype (%) [4]: 68%
- Total Cell Count [4]: 126
- Population Apoptotic (%) [5]: 57%
- Population Fragmented Nuclei (%) [5]: 16%
- Population Healthy Nuclei (%) [5]: 67%
- Population Hoechst High Intensity Objects (%) [5]: 2%
- Population Membrane Permeable-Phenotype (%) [5]: 2%
- Population Mitochondria Different-Phenotype (%) [5]: 5%
- Population Mitotic Cells (%) [5]: 42%
- Population Normal (%) [5]: 97%
- Population Pyknosed Nuclei (%) [5]: 15%
- Population Tubulin-Different-Phenotype (%) [5]: 33%
- Total Cell Count [5]: 122
- Population Apoptotic (%) [6]: 35%
- Population Fragmented Nuclei (%) [6]: 29%
- Population Healthy Nuclei (%) [6]: 50%
- Population Hoechst High Intensity Objects (%) [6]: 7%
- Population Membrane Permeable-Phenotype (%) [6]: 11%
- Population Mitochondria Different-Phenotype (%) [6]: 9%
- Population Mitotic Cells (%) [6]: 65%
- Population Normal (%) [6]: 92%
- Population Pyknosed Nuclei (%) [6]: 19%
- Population Tubulin-Different-Phenotype (%) [6]: 60%
- Total Cell Count [6]: 112
- Population Apoptotic (%) [7]: 75%
- Population Fragmented Nuclei (%) [7]: 19%
- Population Healthy Nuclei (%) [7]: 69%
- Population Hoechst High Intensity Objects (%) [7]: 10%
- Population Membrane Permeable-Phenotype (%) [7]: 0%
- Population Mitochondria Different-Phenotype (%) [7]: 15%
- Population Mitotic Cells (%) [7]: 25%
- Population Normal (%) [7]: 89%
- Population Pyknosed Nuclei (%) [7]: 11%
- Population Tubulin-Different-Phenotype (%) [7]: 66%
- Total Cell Count [7]: 158
- Population Apoptotic (%) [8]: 42%
- Population Fragmented Nuclei (%) [8]: 13%
- Population Healthy Nuclei (%) [8]: 57%
- Population Hoechst High Intensity Objects (%) [8]: 5%
- Population Membrane Permeable-Phenotype (%) [8]: 1%
- Population Mitochondria Different-Phenotype (%) [8]: 4%
- Population Mitotic Cells (%) [8]: 57%
- Population Normal (%) [8]: 94%
- Population Pyknosed Nuclei (%) [8]: 29%
- Population Tubulin-Different-Phenotype (%) [8]: 76%
- Total Cell Count [8]: 119
- Population Apoptotic (%) [9]: 50%
- Population Fragmented Nuclei (%) [9]: 25%
- Population Healthy Nuclei (%) [9]: 60%
- Population Hoechst High Intensity Objects (%) [9]: 5%
- Population Membrane Permeable-Phenotype (%) [9]: 1%
- Population Mitochondria Different-Phenotype (%) [9]: 6%
- Population Mitotic Cells (%) [9]: 50%
- Population Normal (%) [9]: 94%
- Population Pyknosed Nuclei (%) [9]: 14%
- Population Tubulin-Different-Phenotype (%) [9]: 21%
- Total Cell Count [9]: 114
- Population Apoptotic (%) [10]: 30%
- Population Fragmented Nuclei (%) [10]: 36%
- Population Healthy Nuclei (%) [10]: 50%
- Population Hoechst High Intensity Objects (%) [10]: 2%
- Population Membrane Permeable-Phenotype (%) [10]: 12%
- Population Mitochondria Different-Phenotype (%) [10]: 8%
- Population Mitotic Cells (%) [10]: 69%
- Population Normal (%) [10]: 97%
- Population Pyknosed Nuclei (%) [10]: 13%
- Population Tubulin-Different-Phenotype (%) [10]: 60%
- Total Cell Count [10]: 102
- Population Apoptotic (%) [11]: 92%
- Population Fragmented Nuclei (%) [11]: 17%
- Population Healthy Nuclei (%) [11]: 73%
- Population Hoechst High Intensity Objects (%) [11]: 3%
- Population Membrane Permeable-Phenotype (%) [11]: 0%
- Population Mitochondria Different-Phenotype (%) [11]: 19%
- Population Mitotic Cells (%) [11]: 7%
- Population Normal (%) [11]: 96%
- Population Pyknosed Nuclei (%) [11]: 8%
- Population Tubulin-Different-Phenotype (%) [11]: 68%
- Total Cell Count [11]: 162
- Population Apoptotic (%) [12]: 60%
- Population Healthy Nuclei (%) [12]: 62%
- Population Hoechst High Intensity Objects (%) [12]: 4%
- Population Membrane Permeable-Phenotype (%) [12]: 6%
- Population Mitochondria Different-Phenotype (%) [12]: 2%
- Population Mitotic Cells (%) [12]: 39%
- Population Normal (%) [12]: 95%
- Population Pyknosed Nuclei (%) [12]: 19%
- Population Tubulin-Different-Phenotype (%) [12]: 69%
- Total Cell Count [12]: 122
